In test [1] the target is T1, Myosin light chain kinase, smooth muscle (Homo sapiens, UniProt Q15746). The test is described as follows: Inhibition of MLCK by HTRF assay. (Time-resolved FRET reads energy transfer from a long-lived donor to a nearby acceptor.)
The target in test [2] is T2, Epidermal growth factor receptor (Homo sapiens, UniProt P00533). Kind of test: Inhibition of EGFR by HTRF assay.
The target in test [3] is T1, Myosin light chain kinase, smooth muscle. The test is described as follows: Inhibition of MLCK up to 40 uM by HTRF assay. Summed up:
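HTRF activity assay with peptide substrate STK1 at 375 nM and ATP at its Km (18 µM), in the presence of Ca2+/calmodulin. Kinase and inhibitor preincubated 30 min, then ATP plus substrate added. Detection by Eu-cryptate anti-phospho-STK1 antibody and streptavidin-XL665, with the 665/620 nm FRET ratio read. Eight inhibitor concentrations, Hill 4-parameter fit. At least two independent runs, each in duplicate. NI means no inhibition up to 40 µM.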

The target of test [4] is T2, Epidermal growth factor receptor. Kind of test: Inhibition of EGFR up to 40 uM by HTRF assay.

Calls of active or inactive are those of the source. The rule behind the calls is not given here.

This is an account of results in ChEMBL document CHEMBL1641579, “Synthesis and biological evaluation of 7-substituted-1-(3-bromophenylamino)isoquinoline-4-carbonitriles as inhibitors of myosin light chain kinase and epidermal growth factor receptor” (Bioorg Med Chem, 2011).

T1 sequence (Q15746 whole entry): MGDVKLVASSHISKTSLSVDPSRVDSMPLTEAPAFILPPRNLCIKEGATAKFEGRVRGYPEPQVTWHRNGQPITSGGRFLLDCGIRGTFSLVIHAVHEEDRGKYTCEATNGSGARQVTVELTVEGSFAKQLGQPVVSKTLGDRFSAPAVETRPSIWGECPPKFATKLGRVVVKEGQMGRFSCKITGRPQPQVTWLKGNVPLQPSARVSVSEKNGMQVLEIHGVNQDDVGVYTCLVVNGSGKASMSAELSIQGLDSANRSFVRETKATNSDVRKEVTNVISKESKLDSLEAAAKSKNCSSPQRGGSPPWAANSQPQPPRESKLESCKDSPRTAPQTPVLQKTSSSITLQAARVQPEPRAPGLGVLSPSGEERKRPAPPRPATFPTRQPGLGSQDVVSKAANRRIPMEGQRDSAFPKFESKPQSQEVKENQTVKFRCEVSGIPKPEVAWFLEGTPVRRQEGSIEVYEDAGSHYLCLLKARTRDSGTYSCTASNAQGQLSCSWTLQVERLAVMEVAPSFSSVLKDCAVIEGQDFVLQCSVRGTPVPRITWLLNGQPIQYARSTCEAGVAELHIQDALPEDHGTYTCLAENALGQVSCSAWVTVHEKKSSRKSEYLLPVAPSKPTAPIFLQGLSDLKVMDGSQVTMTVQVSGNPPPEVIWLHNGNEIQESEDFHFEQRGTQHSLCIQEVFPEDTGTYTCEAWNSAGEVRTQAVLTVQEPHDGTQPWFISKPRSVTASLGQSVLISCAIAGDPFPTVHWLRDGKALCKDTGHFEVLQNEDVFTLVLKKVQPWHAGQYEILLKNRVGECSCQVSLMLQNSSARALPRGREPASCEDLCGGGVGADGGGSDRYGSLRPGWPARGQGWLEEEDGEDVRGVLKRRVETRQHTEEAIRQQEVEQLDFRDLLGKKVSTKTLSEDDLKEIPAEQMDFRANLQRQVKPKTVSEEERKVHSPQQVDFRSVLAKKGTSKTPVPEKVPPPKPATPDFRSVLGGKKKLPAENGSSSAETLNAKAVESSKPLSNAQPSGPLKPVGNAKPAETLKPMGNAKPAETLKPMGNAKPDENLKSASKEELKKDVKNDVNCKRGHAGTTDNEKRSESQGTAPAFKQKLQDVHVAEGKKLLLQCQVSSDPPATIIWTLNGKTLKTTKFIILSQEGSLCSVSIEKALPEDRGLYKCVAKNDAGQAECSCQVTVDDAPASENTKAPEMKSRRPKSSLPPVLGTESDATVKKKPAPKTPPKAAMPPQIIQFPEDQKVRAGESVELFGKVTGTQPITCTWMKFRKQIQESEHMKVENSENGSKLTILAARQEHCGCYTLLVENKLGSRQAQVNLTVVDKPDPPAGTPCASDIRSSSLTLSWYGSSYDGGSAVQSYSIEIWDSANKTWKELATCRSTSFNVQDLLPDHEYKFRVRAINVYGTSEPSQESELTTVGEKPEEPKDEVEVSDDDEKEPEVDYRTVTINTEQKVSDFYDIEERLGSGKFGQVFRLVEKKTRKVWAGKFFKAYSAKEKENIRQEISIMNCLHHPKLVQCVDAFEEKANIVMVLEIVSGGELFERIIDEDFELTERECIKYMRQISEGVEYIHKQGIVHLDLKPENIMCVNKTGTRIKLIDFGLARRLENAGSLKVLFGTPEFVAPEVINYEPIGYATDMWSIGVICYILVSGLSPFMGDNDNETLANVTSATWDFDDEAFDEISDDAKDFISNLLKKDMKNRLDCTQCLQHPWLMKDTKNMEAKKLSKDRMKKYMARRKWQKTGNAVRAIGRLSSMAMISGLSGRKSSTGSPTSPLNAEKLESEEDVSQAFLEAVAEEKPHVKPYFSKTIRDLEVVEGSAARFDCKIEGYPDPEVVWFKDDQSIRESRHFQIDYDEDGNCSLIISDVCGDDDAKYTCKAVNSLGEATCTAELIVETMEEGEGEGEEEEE
T2 sequence (P00533 whole entry): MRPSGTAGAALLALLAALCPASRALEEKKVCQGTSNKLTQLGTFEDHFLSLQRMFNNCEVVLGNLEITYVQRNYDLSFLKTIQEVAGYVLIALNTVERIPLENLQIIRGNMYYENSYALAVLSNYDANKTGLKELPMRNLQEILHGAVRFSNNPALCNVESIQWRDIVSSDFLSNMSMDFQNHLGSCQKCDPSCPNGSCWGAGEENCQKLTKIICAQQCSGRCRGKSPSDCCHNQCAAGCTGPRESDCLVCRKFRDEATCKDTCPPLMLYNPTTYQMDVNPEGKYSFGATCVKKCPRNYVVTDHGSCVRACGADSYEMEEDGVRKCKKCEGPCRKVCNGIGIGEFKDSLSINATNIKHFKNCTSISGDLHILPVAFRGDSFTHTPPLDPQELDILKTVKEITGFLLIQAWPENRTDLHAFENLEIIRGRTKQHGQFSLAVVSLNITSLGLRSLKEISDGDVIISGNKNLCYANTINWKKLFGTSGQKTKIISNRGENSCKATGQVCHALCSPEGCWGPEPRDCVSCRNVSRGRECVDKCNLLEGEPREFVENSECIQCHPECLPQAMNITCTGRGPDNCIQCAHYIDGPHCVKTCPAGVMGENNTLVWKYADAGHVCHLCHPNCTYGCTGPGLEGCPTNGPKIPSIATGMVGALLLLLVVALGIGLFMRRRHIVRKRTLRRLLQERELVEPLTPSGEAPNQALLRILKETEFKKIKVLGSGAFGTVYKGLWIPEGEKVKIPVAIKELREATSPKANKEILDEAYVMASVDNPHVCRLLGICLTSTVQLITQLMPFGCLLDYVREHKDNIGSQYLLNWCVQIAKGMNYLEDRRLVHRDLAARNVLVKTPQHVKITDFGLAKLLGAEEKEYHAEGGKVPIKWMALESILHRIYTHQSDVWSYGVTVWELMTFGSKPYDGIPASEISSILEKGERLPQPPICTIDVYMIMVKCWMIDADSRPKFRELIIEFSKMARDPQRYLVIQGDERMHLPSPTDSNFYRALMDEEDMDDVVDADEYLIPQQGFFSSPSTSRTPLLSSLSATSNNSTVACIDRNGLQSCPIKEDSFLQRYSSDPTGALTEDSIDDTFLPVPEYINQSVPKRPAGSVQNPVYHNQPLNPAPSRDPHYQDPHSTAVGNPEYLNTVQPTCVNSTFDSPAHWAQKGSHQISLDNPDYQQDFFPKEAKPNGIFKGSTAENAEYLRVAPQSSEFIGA

For `O=S(=O)(c1cccc2c(I)cccc12)N1CCCNCC1`, in test [1], the affinity, expressed as Ki, was 0.3 µM.

With `N#Cc1cnc(Nc2cccc(Br)c2)c2cc(NC(=O)c3ccco3)ccc12`, in test [2], the midpoint of inhibition, the IC50, lay at 55.6 µM. Moreover, in test [3], the inhibition result is “inactive”.

In test [1], `O=S(=O)(c1cccc2cnccc12)N1CCCNCC1` [FASUDIL] registered a concentration for half-maximal inhibition (IC50) of 21.6 µM and a Ki of 36 µM.

Turning to `N#Cc1cnc(Nc2cccc(Br)c2)c2cc(NC(=O)CCN3CCOCC3)ccc12`, the IC50 in test [2] was found to be 6.9 µM. For the same compound, in test [3], the inhibition entry was “inactive”.

`N#Cc1cnc(Nc2cccc(Br)c2)c2cc(NC(=O)c3cc4ccccc4[nH]3)ccc12`: the inhibition entry in test [3] and in test [4] was “inactive” in each case.

In turn, `N#Cc1cnc(Nc2cccc(Br)c2)c2cc(NC(=O)c3ccoc3)ccc12` displayed an IC50 in test [2] of 45.2 µM. The inhibition result in test [3] was “inactive”.

On to `N#Cc1cnc(Nc2cccc(Br)c2)c2cc(NC(=O)[C@@H]3CCC(=O)N3)ccc12`, for which 2.2 µM corresponded to half-maximal inhibition in test [2] (IC50). In addition, the inhibition entry in test [3] is “inactive”.

Turning to `COC[C@H]1OC(=O)c2coc3c2[C@@]1(C)C1=C(C3=O)[C@@H]2CCC(=O)[C@@]2(C)C[C@H]1OC(C)=O` [WORTMANNIN], the IC50 in test [1] was 0.17 µM.

On to `NCCCCCCNS(=O)(=O)c1cccc2c(Cl)cccc12`, for which the affinity in test [1] corresponds to a Ki of 110 µM.

Turning to `CCC(=O)Nc1ccc2c(C#N)cnc(Nc3cccc(Br)c3)c2c1`, inhibition in test [2] was half-maximal at 20.8 µM (IC50). Further, the inhibition result in test [3] was “inactive”.

Regarding `CCOC(=O)Nc1ccc2c(C#N)cnc(Nc3cccc(Br)c3)c2c1`, half-maximal inhibition in test [2] (IC50) was put at 12.8 µM. In test [3], the inhibition result is “inactive”.

The term Ki denotes a measure of affinity in units of concentration, obtained from inhibition or displacement. Low values mean a stronger hold on the target, high ones a looser hold on the target. In general, IC50 refers to the midpoint of a concentration-inhibition curve. The low end stands for higher potency, the high end for lower potency.
